In ChEMBL document CHEMBL3865819, “Myrsinane, Premyrsinane, and Cyclomyrsinane Diterpenes from Euphorbia falcata as Potassium Ion Channel Inhibitors with Selective G Protein-Activated Inwardly Rectifying Ion Channel (GIRK) Blocking Effects” (J Nat Prod, 2016):

How the values were obtained:
Format in all cases: cell-based
[1] = target: T1, Kir3.1/Kir3.4 (Homo sapiens) (UniProt P48549+P48544); test: Inhibition of GTPgammaS-induced activation of GIRK1/4 (unknown origin) expressed in HEK293 cells assessed as decrease in channel current at 1 uM after 2 mins at -40 mV holding potential by automated patch-clamp electrophysiology assay
How it was run: (§1)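 Whole-cell automated planar patch clamp on HEK-293 cells stably expressing GIRK1/4 (Kir3.1/3.4). Internal solution carries 0.9 mM GTPγS to activate channels; bath switched from 4 mM K+ to high-K+ (25 mM KCl) external, pH 7.4. Step to 60 mV, ramp to −140 mV, 100 ms at −140 mV, ~0.1 Hz; inward current read at −140 mV. After 3 min control, 1 then 10 μM for ~2 min each; K+-free solution baseline; two to three cells.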

[2] = target: T1, Kir3.1/Kir3.4 (Homo sapiens); test: Inhibition of GTPgammaS-induced activation of GIRK1/4 (unknown origin) expressed in HEK293 cells assessed as decrease in channel current at 10 uM after 2 mins at -40 mV holding potential by automated patch-clamp electrophysiology assay; how it was run: as §1
hERG (KCNH2) [3] = target: T2, hERG (KCNH2) (Homo sapiens, UniProt Q12809); test: Inhibition of human ERG expressed in HEK293 cells assessed as decrease in channel current at 3 uM after 3 mins at -80 mV holding potential by automated patch-clamp electrophysiology assay; settings: HEK293 cells that express hERG
T2 sequence (Q12809 whole entry): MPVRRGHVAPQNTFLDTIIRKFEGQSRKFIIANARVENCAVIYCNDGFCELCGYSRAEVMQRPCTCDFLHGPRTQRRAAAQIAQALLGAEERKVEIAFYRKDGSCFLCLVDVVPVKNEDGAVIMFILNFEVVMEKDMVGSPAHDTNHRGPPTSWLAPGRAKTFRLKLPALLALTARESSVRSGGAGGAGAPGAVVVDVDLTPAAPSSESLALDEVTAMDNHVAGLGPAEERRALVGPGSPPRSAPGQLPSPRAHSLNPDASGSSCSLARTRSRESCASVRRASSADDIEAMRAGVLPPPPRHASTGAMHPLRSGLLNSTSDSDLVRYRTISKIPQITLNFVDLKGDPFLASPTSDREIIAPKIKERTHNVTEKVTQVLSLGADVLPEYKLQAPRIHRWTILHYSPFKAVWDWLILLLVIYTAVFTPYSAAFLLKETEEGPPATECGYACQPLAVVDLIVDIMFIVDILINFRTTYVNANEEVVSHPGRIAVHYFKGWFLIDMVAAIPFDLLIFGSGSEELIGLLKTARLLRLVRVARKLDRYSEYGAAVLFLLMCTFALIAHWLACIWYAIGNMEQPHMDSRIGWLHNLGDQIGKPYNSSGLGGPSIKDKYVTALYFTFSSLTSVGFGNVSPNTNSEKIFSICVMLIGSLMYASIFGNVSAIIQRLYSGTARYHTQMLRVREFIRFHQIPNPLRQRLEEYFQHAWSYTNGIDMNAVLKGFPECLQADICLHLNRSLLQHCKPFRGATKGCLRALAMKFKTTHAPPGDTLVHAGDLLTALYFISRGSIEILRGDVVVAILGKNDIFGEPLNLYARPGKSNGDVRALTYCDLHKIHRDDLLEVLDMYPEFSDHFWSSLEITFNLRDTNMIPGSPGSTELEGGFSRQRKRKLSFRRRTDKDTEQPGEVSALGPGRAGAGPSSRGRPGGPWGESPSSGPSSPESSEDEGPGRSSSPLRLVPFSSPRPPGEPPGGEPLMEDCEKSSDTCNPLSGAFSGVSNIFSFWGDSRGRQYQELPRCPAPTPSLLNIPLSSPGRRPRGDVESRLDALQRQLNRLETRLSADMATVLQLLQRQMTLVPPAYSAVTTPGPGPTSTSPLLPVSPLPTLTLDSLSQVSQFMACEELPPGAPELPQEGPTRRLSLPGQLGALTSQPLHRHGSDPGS
How it was run: (§2)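 HEK-293 cells stably transfected with hERG (Kv11.1), whole-cell automated planar patch clamp. External solution 4 mM KCl, pH 7.4; internal KCl/KF/EGTA, pH 7.2. Protocol: 100 ms −40 mV reference step, 3 s at 20 mV, then 1 s at −40 mV for the outward tail current. After control, 3, 10, 30 μM cumulative, ~3 min each; amitriptyline 10 μM reference, then wash-out; two or three cells; DMSO ≤0.3% final.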

hERG (KCNH2) [4] = target: T2, hERG (KCNH2); test: Inhibition of human ERG expressed in HEK293 cells assessed as decrease in channel current at 10 uM after 3 mins at -80 mV holding potential by automated patch-clamp electrophysiology assay; settings: HEK293 cells that express hERG; how it was run: as §2
hERG (KCNH2) [5] = target: T2, hERG (KCNH2); test: Inhibition of human ERG expressed in HEK293 cells assessed as decrease in channel current at 30 uM after 3 mins at -80 mV holding potential by automated patch-clamp electrophysiology assay; settings: HEK293 cells that express hERG; how it was run: as §2
Kir3.1/Kir3.4 = target: T3, Kir3.1/Kir3.4 (Homo sapiens, UniProt P48544+P48549); test: Inhibition of GTPgammaS-induced activation of GIRK1/4 (unknown origin) expressed in HEK293 cells assessed as decrease in channel current after 2 mins at -40 mV holding potential by automated patch-clamp electrophysiology assay
T3 sequence (P48549 whole entry): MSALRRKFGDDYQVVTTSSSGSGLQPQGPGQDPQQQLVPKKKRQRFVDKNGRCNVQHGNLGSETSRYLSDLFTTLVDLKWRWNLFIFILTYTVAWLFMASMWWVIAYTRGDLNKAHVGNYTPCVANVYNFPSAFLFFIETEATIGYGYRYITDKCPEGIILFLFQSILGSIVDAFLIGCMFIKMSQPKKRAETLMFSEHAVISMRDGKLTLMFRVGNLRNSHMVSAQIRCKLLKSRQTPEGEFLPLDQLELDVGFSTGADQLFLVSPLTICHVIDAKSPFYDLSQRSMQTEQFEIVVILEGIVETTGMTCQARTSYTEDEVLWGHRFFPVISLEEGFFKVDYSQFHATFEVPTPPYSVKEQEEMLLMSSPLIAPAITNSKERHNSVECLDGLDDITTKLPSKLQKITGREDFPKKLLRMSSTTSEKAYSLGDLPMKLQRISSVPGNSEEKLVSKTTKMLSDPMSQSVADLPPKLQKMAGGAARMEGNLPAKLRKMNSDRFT
T3 sequence (P48544 whole entry): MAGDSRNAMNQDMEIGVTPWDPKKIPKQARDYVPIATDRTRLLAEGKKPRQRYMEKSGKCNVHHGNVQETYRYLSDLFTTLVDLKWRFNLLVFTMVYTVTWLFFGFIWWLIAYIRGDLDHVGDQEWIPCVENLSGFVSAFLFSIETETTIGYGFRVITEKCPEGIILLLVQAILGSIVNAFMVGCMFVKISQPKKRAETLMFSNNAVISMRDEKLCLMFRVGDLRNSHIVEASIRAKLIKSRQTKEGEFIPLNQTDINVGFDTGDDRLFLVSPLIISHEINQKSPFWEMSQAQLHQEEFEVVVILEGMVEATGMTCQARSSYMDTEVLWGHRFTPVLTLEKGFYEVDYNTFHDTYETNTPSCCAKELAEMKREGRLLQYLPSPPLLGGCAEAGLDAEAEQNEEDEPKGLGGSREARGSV
How it was run: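 HEK-293 cells stably expressing Kir3.1/3.4, grown in MEM with 10% FBS and zeocin, trypsinised and resuspended serum-free. Whole-cell automated planar patch clamp. Internal solution contained 0.9 mM GTPγS. Recordings began in normal external solution (4 mM K+), then switched to high-K+ external solution (25 mM KCl, pH 7.4). Each cycle: step to 60 mV for 100 ms, 500 ms ramp to −140 mV, hold at −140 mV for 100 ms, about 0.1 Hz. Inward current taken from the −140 mV segment. After a 3 min control period, compound was added in rising concentrations, about 2 min each: 1 and 10 μM for screening on 2–3 cells, or 1, 3, 10 and 30 μM on at least 5 cells for IC50. Final DMSO was 0.3% or less. Current in K+-free solution served as baseline. 1 μM propafenone was the reference.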

Row | SMILES | inhibition [1] [%] | inhibition [2] [%] | inhibition at 0.05 h, 3 µM (hERG (KCNH2) [3]) [%] | inhibition at 0.05 h, 10 µM (hERG (KCNH2) [4]) [%] | inhibition at 0.05 h, 30 µM (hERG (KCNH2) [5]) [%] | IC50 (Kir3.1/Kir3.4) [µM]
1 | CCC(=O)O[C@@H]1[C@@H]2[C@@H](OC(C)=O)[C@@]34CO[C@@](C)([C@H](OC(C)=O)[C@@]2(OC(C)=O)C[C@@H]1C)[C@@H]3[C@@H](C(C)(C)OC(C)=O)C=CC4=O | 24 | 62 | 5 | 13 | 18 | 6.7
2 | CC(=O)O[C@@H]1[C@H]2[C@@H](OC(=O)c3ccccc3)[C@@H](C)C[C@]2(OC(C)=O)[C@@H](OC(C)=O)[C@]2(C)OC[C@]13C(=O)C=C[C@H](C(C)(C)OC(C)=O)[C@@H]23 | 43 | 83 | 9 | 20 | 39 | 2.5
3 | CC(=O)O[C@@H]1[C@H]2[C@@H](OC(=O)C(C)C)[C@@H](C)C[C@]2(OC(C)=O)[C@@H](OC(C)=O)[C@]2(C)OC[C@]13C(=O)C=C[C@H](C(C)(C)OC(C)=O)[C@@H]23 [EUPHORBIAPROLIFERIN C] | 34 | 69 | 0 | 4 | 16 | 4.7
4 | CCC(C)C(=O)O[C@H]1C(=O)[C@@]23CO[C@@](C)([C@H](OC(C)=O)[C@@]4(OC(C)=O)C[C@H](C)[C@H](OC(=O)c5cccnc5)[C@@H]4[C@H]2OC(C)=O)[C@@H]3[C@@H]2[C@H]1C[C@]2(C)OC(C)=O (stereo not given in full) | 31 | 72 | 4 | 14 | 25 | 4.9
5 | CC(=O)O[C@@H]1[C@H]2[C@@H](OC(=O)C(C)C)[C@@H](C)C[C@]2(OC(C)=O)[C@@H](OC(C)=O)[C@]2(C)OC[C@]13C(=O)[C@H](OC(C)=O)[C@@H]1C[C@](C)(OC(C)=O)[C@@H]1[C@@H]23 | 28 | 61 | 8 | 16 | 23 | 9.7
